These results are taken from ChEMBL document CHEMBL4028911, “Discovery of a Small-Molecule Bromodomain-Containing Protein 4 (BRD4) Inhibitor That Induces AMP-Activated Protein Kinase-Modulated Autophagy-Associated Cell Death in Breast Cancer” (J Med Chem, 2017).

The subject of series [1] is MCF7. In words: Induction of autophagy in human MCF7 cells assessed as cytoplasmic vacuolization at 1.5 uM by electron microscopy. The class given is functional, cell-based. The procedure, abridged: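 MCF-7 (1.5 µM) or MDA-MB-231 (3 µM) cells treated for indicated times. Cytoplasmic vacuoles examined by transmission electron microscopy.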
Series [2] deals with MDA-MB-231. In words: Effect on AKT expression in human MDA-MB-231 cells at 3 uM measured up to 36 hrs by Western blot analysis. It counts as ADME, cell-based. To be noted: mda-mb-231, 36 h. Put shortly:
(§1)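 MCF-7 (1.5 µM) or MDA-MB-231 (3 µM) cells treated for indicated times. Adherent and floating cells lysed in RIPA with 1 mM PMSF, 4°C for 1 h. Equal protein run on 10-15% SDS-PAGE, transferred to PVDF, blocked with milk or BSA, probed with primary then HRP secondary antibodies, ECL detection; β-actin as loading control.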

For series [3], the target named is T1, Bromodomain-containing protein 4 (Homo sapiens, UniProt O60885). Nature of the series: Inhibition of BRD4 in human MDA-MB-231 cells assessed as increase in ULK1 phosphorylation at ser317 at 3 uM up to 36 hrs by Western blot analysis. The class given is cell-based. The procedure, abridged:
(§2)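 MCF-7 (1.5 μM) or MDA-MB-231 (3 μM) cells treated for indicated times. Adherent and floating cells lysed in RIPA with 1 mM PMSF. Equal protein run on 10-15% SDS-PAGE, blotted to PVDF, blocked in milk or BSA, HRP/ECL detection. β-actin loading control.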
Background: Immunoblotting shows a protein as a band on a membrane.

Series [4] addresses T2, Serine/threonine-protein kinase ULK1 (Homo sapiens) (UniProt O75385).
T2 sequence (whole entry): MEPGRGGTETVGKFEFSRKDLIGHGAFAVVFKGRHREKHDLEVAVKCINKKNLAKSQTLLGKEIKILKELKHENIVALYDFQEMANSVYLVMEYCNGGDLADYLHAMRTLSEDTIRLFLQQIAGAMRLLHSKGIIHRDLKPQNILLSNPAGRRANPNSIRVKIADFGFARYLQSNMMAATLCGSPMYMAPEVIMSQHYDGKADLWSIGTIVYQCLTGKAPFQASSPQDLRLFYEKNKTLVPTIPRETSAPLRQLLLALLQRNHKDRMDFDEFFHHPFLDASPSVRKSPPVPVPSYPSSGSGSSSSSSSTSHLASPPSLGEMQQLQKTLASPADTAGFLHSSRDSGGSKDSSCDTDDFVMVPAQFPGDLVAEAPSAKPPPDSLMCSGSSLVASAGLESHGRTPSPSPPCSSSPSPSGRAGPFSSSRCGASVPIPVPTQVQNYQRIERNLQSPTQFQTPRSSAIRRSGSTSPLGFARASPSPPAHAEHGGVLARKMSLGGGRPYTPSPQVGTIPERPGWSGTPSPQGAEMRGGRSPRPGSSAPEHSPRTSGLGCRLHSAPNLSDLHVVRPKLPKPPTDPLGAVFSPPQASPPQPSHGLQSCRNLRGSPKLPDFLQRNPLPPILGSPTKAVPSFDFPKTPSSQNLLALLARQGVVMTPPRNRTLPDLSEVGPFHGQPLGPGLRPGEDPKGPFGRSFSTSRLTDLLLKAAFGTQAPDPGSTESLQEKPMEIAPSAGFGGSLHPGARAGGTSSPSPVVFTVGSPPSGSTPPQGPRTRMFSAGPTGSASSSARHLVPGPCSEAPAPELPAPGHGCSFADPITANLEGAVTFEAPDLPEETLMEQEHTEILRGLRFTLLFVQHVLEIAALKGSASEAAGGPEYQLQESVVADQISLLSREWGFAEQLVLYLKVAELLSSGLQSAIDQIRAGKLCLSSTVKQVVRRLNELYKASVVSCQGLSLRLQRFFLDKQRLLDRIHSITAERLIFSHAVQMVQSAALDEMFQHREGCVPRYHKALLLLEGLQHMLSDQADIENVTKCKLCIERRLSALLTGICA
Nature of the series: Activation of recombinant human ULK1 (1 to 649 residues) expressed in baculovirus infected Sf9 cells at 1 to 10^6 nM using MBP as substrate after 60 mins in presence of ATP by […] assay. Put shortly:
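ADP-Glo luminescent kinase assay; AMPK or ULK1 enzyme, substrate, ATP and compound diluted in 40 mM Tris pH 7.5, 20 mM MgCl2, 0.1 mg/ml BSA, 50 µM DTT. Enzyme (10 ng) mixed with MBP (0.1 µg/µl)/ATP (10 µM) and compound, 60 min at room temperature. ADP-Glo reagent 40 min, then detection reagent 30 min, luminescence read; signal rises with kinase activity.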

The target in series [5] is T2, Serine/threonine-protein kinase ULK1 (Homo sapiens). Nature of the series: Inhibition of recombinant human ULK1 (1 to 649 residues) expressed in baculovirus infected Sf9 cells at 1 to 10^6 nM using MBP as substrate after 60 mins in presence of ATP by ADO-Glo assay.
Series [6] relates to MDA-MB-231. In words: Inhibition of BRD4 protein expression in human MDA-MB-231 cells at 3 uM measured up to 36 hrs by Western blot analysis. It counts as functional, cell-based. Put shortly:
as §2

In series [7] the test system is MCF7. In words: Induction of autophagy in human MCF7 cells assessed as downregulation of p62/SQSTM1 expression at 1.5 uM measured up to 36 hrs by Western blot analysis. It counts as functional, cell-based. The procedure, abridged: as §1
Series [8] has as its target T1, Bromodomain-containing protein 4. In words: Inhibition of BRD4 in human MCF7 cells assessed as downregulation of AKT phosphorylation at thr308 at 1.5 uM measured up to 36 hrs by Western blot analysis. It counts as cell-based. The procedure, abridged:
as §2

Series [9] concerns MDA-MB-231. In words: Induction of autophagy in human MDA-MB-231 cells assessed as LC3 lipidation at 3 uM in presence of ATG5 siRNA by Western blot analysis. The class given is functional, cell-based.
The subject of series [10] is Mus musculus. In words: Induction of LC3 accumulation in BALB/c mouse xenografted with human MCF7 cells at 100 mg/kg, ig administered once a day for 24 days by Western blot analysis. The class given is functional, organism-based. The procedure, abridged: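 Tumor tissues excised from MCF-7 or MDA-MB-231 xenograft mice were lysed and analysed by western blot for BRD4, c-Myc, LC3 and cleaved caspase-3.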
For orientation: In xenograft studies the graft and the host belong to different species.

For series [11], the system named is Mus musculus. In words: Induction of cleavage of caspase-3 in BALB/c mouse xenografted with human MDA-MB-231 cells at 100 mg/kg, ig administered once a day for 27 days by Western blot analysis. The class given is functional, organism-based. Put shortly: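 Female BALB/c nude mice (6-8 weeks) given 5×10^6 MCF-7 or MDA-MB-231 cells subcutaneously. At 100 mm3 tumours, dosed intragastrically once daily (25, 50, 100 mg/kg, or vehicle) for 24 or 27 days. Excised tumours lysed and probed by western blot for caspase-3 cleavage.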

In series [12] the test system is MCF7. Nature of the series: Induction of autophagy in human MCF7 cells assessed as assessed as cytoplasmic vacuolization. The class given is functional, cell-based.
Series [13] has as its system MDA-MB-231. Nature of the series: Antitumor activity against human MDA-MB-231 cells xenografted in nude BALB/c mouse assessed as reduction in tumor weight at 25 to 100 mg/kg, ig administered once a day for […] measured every 3 days relative to control. The class given is functional, organism-based. The procedure, abridged: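 Female BALB/c nude mice, 6-8 weeks, 20-22 g, injected subcutaneously with 5×10^6 MCF-7 or MDA-MB-231 cells. At 100 mm³ tumor volume (V = L×W²/2), split into four groups: 25, 50 or 100 mg/kg intragastric once daily for 24 or 27 days, or vehicle. Tumor volume and body weight measured every 3 days; tumors excised and weighed at end. MCF-7 n=7, MDA-MB-231 n=6 per group.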

Active and inactive are the calls of the source. The rule behind the calls is not given here.

On to `Cc1cc(-c2nc3sc4c(c3c(=O)[nH]2)CCN(C)C4)cc(C)c1O`, for which the outcome in series [1], in series [7], in series [10], in [11], in series [12] and in series [13] was Active. For the same compound, in series [2], the Activity entry is reported as “Non-Toxic”. Besides, the inhibition entry in [3], in series [6] and in series [8] was “Active” throughout. The outcome in [4] and in series [9] was inactive. The inhibition result in [5] is “inactive”.
